Results reported in ChEMBL document CHEMBL1154716, “Synthesis of some new S-triazine based chalcones and their derivatives as potent antimicrobial agents” (2010).
Converted amounts (≈) assume the structure as drawn. The source made the active and inactive calls. The calls are words filed in the database; no cut-off is given here.

What was measured:
Enterobacter cloacae [1] = assay: Antimicrobial activity against Enterobacter cloacae at 10 ug/disk after 24 hrs by disk diffusion assay; type: functional
Method in brief: (§1)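 Disc diffusion on 4 mm filter discs. Bacteria are grown overnight in LB at 28 C, then adjusted in saline to 1.0 × 10^5 cfu/ml. The suspension is mixed into top agar over peptone agar plates. Plates are incubated 24 h at 28 C, and growth-inhibition zone diameter is measured. Streptomycin and ampicillin controls are applied from a 1 mg/ml stock. Tests are done in duplicate.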

Listeria monocytogenes [2] = assay: Antimicrobial activity against Listeria monocytogenes at 1 umol/disk after 24 hrs by disk diffusion assay; type: functional; method in brief: as §1
Pseudomonas aeruginosa [3] = assay: Antimicrobial activity against Pseudomonas aeruginosa at 10 ug/disk after 24 hrs by disk diffusion assay; type: functional; method in brief: as §1
Salmonella typhimurium [4] = assay: Antimicrobial activity against Salmonella Typhimurium at 10 ug/disk after 24 hrs by disk diffusion assay; type: functional, organism-based; details: Salmonella enterica subsp. enterica serovar Typhimurium; method in brief: as §1
Micrococcus flavus [5] = assay: Antimicrobial activity against Micrococcus flavus at 10 ug/disk after 24 hrs by disk diffusion assay; type: functional; details: read-out: IZ; method in brief: as §1
Escherichia coli [6] = assay: Antimicrobial activity against Escherichia coli at 1 umol/disk after 24 hrs by disk diffusion assay; type: functional; method in brief: as §1
Bacillus cereus [7] = assay: Antimicrobial activity against Bacillus cereus at 1 umol/disk after 24 hrs by disk diffusion assay; type: functional; method in brief: as §1
Salmonella typhimurium [8] = assay: Antimicrobial activity against Salmonella Typhimurium at 1 umol/spot after 18 hrs by TLC-bioautographic method; type: functional
Method in brief: (§2)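 TLC bioautography. Samples are spotted on silica gel TLC plates, then sprayed with bacteria (1.0 × 10^5 cfu/ml) in tryptic soy broth. Plates are incubated 18 h at 37 C and sprayed with 3% aqueous p-iodonitrotetrazolium violet. After a further 3 h, growth is stopped with 70% EtOH. White zones on a pink background are scored as inhibition-zone diameter with standard errors.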

Enterobacter cloacae [9] = assay: Antimicrobial activity against Enterobacter cloacae after 24 hrs by microdilution technique; type: functional
Method in brief: (§3)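 Broth microdilution in LB medium. Inoculum is 1.0 × 10^4 cfu per well, from a saline-adjusted suspension of 1.0 × 10^5 cfu/ml. Compounds are dissolved in DMSO. Incubated 24 h at 28 C. MIC is the lowest concentration with no visible growth under a binocular microscope. MBC is read by subculture into fresh broth for 72 h, with no growth taken as 99.5% kill. OD is read at 655 nm.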

Micrococcus flavus [10] = assay: Antimicrobial activity against Micrococcus flavus at 1 umol/disk after 24 hrs by disk diffusion assay; type: functional; method in brief: as §1
Pseudomonas aeruginosa [11] = assay: Antimicrobial activity against Pseudomonas aeruginosa after 24 hrs by microdilution technique; type: functional; method in brief: as §3
Listeria monocytogenes [12] = assay: Antimicrobial activity against Listeria monocytogenes after 24 hrs by microdilution technique; type: functional; method in brief: as §3
Enterobacter cloacae [13] = assay: Antimicrobial activity against Enterobacter cloacae at 1 umol/spot after 18 hrs by TLC-bioautographic method; type: functional; method in brief: as §2
Staphylococcus aureus [14] = assay: Antimicrobial activity against Staphylococcus aureus after 24 hrs by microdilution technique; type: functional; method in brief: as §3
Micrococcus flavus [15] = assay: Antimicrobial activity against Micrococcus flavus at 1 umol/spot after 18 hrs by TLC-bioautographic method; type: functional; method in brief: as §2
Bacillus cereus [16] = assay: Antimicrobial activity against Bacillus cereus at 1 umol/spot after 18 hrs by TLC-bioautographic method; type: functional; method in brief: as §2
Escherichia coli [17] = assay: Antimicrobial activity against Escherichia coli at 10 ug/disk after 24 hrs by disk diffusion assay; type: functional; method in brief: as §1
Enterobacter cloacae [18] = assay: Antimicrobial activity against Enterobacter cloacae at 1 umol/disk after 24 hrs by disk diffusion assay; type: functional; method in brief: as §1
Salmonella typhimurium [19] = assay: Antimicrobial activity against Salmonella Typhimurium at 1 umol/disk after 24 hrs by disk diffusion assay; type: functional, organism-based; details: Salmonella enterica subsp. enterica serovar Typhimurium; method in brief: as §1
Listeria monocytogenes [20] = assay: Antimicrobial activity against Listeria monocytogenes at 10 ug/disk after 24 hrs by disk diffusion assay; type: functional; method in brief: as §1
Pseudomonas aeruginosa [21] = assay: Antimicrobial activity against Pseudomonas aeruginosa at 1 umol/disk after 24 hrs by disk diffusion assay; type: functional; method in brief: as §1
Salmonella typhimurium [22] = assay: Antimicrobial activity against Salmonella Typhimurium after 24 hrs by microdilution technique; type: functional, Salmonella enterica subsp. enterica serovar Typhimurium; details: Salmonella enterica; method in brief: as §3
Bacillus cereus [23] = assay: Antimicrobial activity against Bacillus cereus at 10 ug/disk after 24 hrs by disk diffusion assay; type: functional; method in brief: as §1
Staphylococcus aureus [24] = assay: Antimicrobial activity against Staphylococcus aureus at 10 ug/disk after 24 hrs by disk diffusion assay; type: functional; method in brief: as §1
Escherichia coli [25] = assay: Antimicrobial activity against Escherichia coli after 24 hrs by microdilution technique; type: functional; method in brief: as §3
Staphylococcus aureus [26] = assay: Antimicrobial activity against Staphylococcus aureus at 1 umol/disk after 24 hrs by disk diffusion assay; type: functional; method in brief: as §1
Staphylococcus aureus [27] = assay: Antimicrobial activity against Staphylococcus aureus at 1 umol/spot after 18 hrs by TLC-bioautographic method; type: functional; method in brief: as §2
Listeria monocytogenes [28] = assay: Antimicrobial activity against Listeria monocytogenes at 1 umol/spot after 18 hrs by TLC-bioautographic method; type: functional; method in brief: as §2
Pseudomonas aeruginosa [29] = assay: Antimicrobial activity against Pseudomonas aeruginosa at 1 umol/spot after 18 hrs by TLC-bioautographic method; type: functional; method in brief: as §2
Micrococcus flavus [30] = assay: Antimicrobial activity against Micrococcus flavus after 24 hrs by microdilution technique; type: functional; method in brief: as §3
Bacillus cereus [31] = assay: Antimicrobial activity against Bacillus cereus after 24 hrs by microdilution technique; type: functional; method in brief: as §3
Escherichia coli [32] = assay: Antimicrobial activity against Escherichia coli at 1 umol/spot after 18 hrs by TLC-bioautographic method; type: functional; method in brief: as §2

Row | SMILES | inhibition zone (IZ) (Enterobacter cloacae [1]) | inhibition zone (IZ) (Listeria monocytogenes [2]) | inhibition zone (IZ) (Pseudomonas aeruginosa [3]) | inhibition zone (IZ) (Salmonella typhimurium [4]) | zone of inhibition at 10 µg/disc (Micrococcus flavus [5]) [mm] | inhibition zone (IZ) (Escherichia coli [6]) | inhibition zone (IZ) (Bacillus cereus [7]) | MBC (Enterobacter cloacae [9]) [µM] | MIC (Enterobacter cloacae [9]) [µM] | inhibition zone (IZ) (Micrococcus flavus [10]) [millimeter] | MBC (Pseudomonas aeruginosa [11]) [µM] | MIC (Pseudomonas aeruginosa [11]) [µM] | MBC (Listeria monocytogenes [12]) [µM] | MIC (Listeria monocytogenes [12]) [µM] | inhibition zone (IZ) (Enterobacter cloacae [13]) | MBC (Staphylococcus aureus [14]) [µM] | MIC (Staphylococcus aureus [14]) [µM] | inhibition zone (IZ) (Micrococcus flavus [15]) [millimeter] | inhibition zone (IZ) (Bacillus cereus [16]) | inhibition zone (IZ) (Enterobacter cloacae [18]) | other results
1 | Nc1nc(-c2ccc(Nc3nc(Nc4ccccc4)nc(Nc4ccccc4)n3)cc2)cc(-c2ccco2)n1 | inactive | inactive | inactive | inactive | 6 | 0.05 millimeter | inactive | 390 (≈ 200 µg/mL) | 195 (≈ 100 µg/mL) | 0.03 | 780 (≈ 401 µg/mL) | 780 (≈ 401 µg/mL) | 780 (≈ 401 µg/mL) | 780 (≈ 401 µg/mL) | 0.08 millimeter | 390 (≈ 200 µg/mL) | 195 (≈ 100 µg/mL) | 0.07 | inactive | inactive | inhibition zone (IZ) (Salmonella typhimurium [8]; Salmonella enterica subsp. enterica serovar Typhimurium): inactive; zone of inhibition at 10 µg/disc (Escherichia coli [17]; read-out: IZ): 10 mm; inhibition zone (IZ) (Salmonella typhimurium [19]): inactive; inhibition zone (IZ) (Listeria monocytogenes [20]): inactive; inhibition zone (IZ) (Pseudomonas aeruginosa [21]): inactive; MBC (Salmonella typhimurium [22]): 390 µM (≈ 200 µg/mL); MIC (Salmonella typhimurium [22]): 195 µM (≈ 100 µg/mL); inhibition zone (IZ) (Bacillus cereus [23]): inactive; inhibition zone (IZ) (Staphylococcus aureus [24]): inactive; MBC (Escherichia coli [25]): 390 µM (≈ 200 µg/mL); MIC (Escherichia coli [25]): 195 µM (≈ 100 µg/mL); inhibition zone (IZ) (Staphylococcus aureus [26]): inactive; inhibition zone (IZ) (Staphylococcus aureus [27]): 0.06 millimeter; inhibition zone (IZ) (Listeria monocytogenes [28]): 0.08 millimeter; inhibition zone (IZ) (Pseudomonas aeruginosa [29]): inactive; MBC (Micrococcus flavus [30]): 390 µM (≈ 200 µg/mL); MIC (Micrococcus flavus [30]): 195 µM (≈ 100 µg/mL); MBC (Bacillus cereus [31]): 390 µM (≈ 200 µg/mL); MIC (Bacillus cereus [31]): 195 µM (≈ 100 µg/mL); inhibition zone (IZ) (Escherichia coli [32]): 0.08 millimeter
2 | CC(=O)N1N=C(c2ccc(Nc3nc(Nc4ccccc4)nc(Nc4ccccc4)n3)cc2)CC1c1ccc([N+](=O)[O-])cc1 (stereo not given) | inactive | inactive | inactive | inactive | 10 | inactive | inactive | 684 (≈ 401 µg/mL) | 684 (≈ 401 µg/mL) | 0.04 | 684 (≈ 401 µg/mL) | 684 (≈ 401 µg/mL) | 684 (≈ 401 µg/mL) | 684 (≈ 401 µg/mL) | 0.09 millimeter | 342 (≈ 200 µg/mL) | 171 (≈ 100 µg/mL) | 0.07 | 0.1 millimeter | inactive | inhibition zone (IZ) (Salmonella typhimurium [8]): 0.1 millimeter; inhibition zone (IZ) (Escherichia coli [17]): inactive; inhibition zone (IZ) (Salmonella typhimurium [19]): inactive; inhibition zone (IZ) (Listeria monocytogenes [20]): inactive; inhibition zone (IZ) (Pseudomonas aeruginosa [21]): inactive; MBC (Salmonella typhimurium [22]): 684 µM (≈ 401 µg/mL); MIC (Salmonella typhimurium [22]): 684 µM (≈ 401 µg/mL); inhibition zone (IZ) (Bacillus cereus [23]): inactive; inhibition zone (IZ) (Staphylococcus aureus [24]): inactive; MBC (Escherichia coli [25]): 342 µM (≈ 200 µg/mL); MIC (Escherichia coli [25]): 171 µM (≈ 100 µg/mL); inhibition zone (IZ) (Staphylococcus aureus [26]): inactive; inhibition zone (IZ) (Staphylococcus aureus [27]): inactive; inhibition zone (IZ) (Listeria monocytogenes [28]): 0.09 millimeter; inhibition zone (IZ) (Pseudomonas aeruginosa [29]): inactive; MBC (Micrococcus flavus [30]): 342 µM (≈ 200 µg/mL); MIC (Micrococcus flavus [30]): 171 µM (≈ 100 µg/mL); MBC (Bacillus cereus [31]): 171 µM (≈ 100 µg/mL); MIC (Bacillus cereus [31]): 85 µM (≈ 49.8 µg/mL); inhibition zone (IZ) (Escherichia coli [32]): inactive
3 | Nc1nc(-c2ccc(Cl)cc2)cc(-c2ccc(Nc3nc(Nc4ccccc4)nc(Nc4ccccc4)n3)cc2)n1 | inactive | inactive | inactive | inactive | 9 | inactive | inactive | 179 (≈ 99.9 µg/mL) | 89.5 (≈ 49.9 µg/mL) | 0.05 | 358 (≈ 200 µg/mL) | 179 (≈ 99.9 µg/mL) | 716 (≈ 400 µg/mL) | 358 (≈ 200 µg/mL) | inactive | 358 (≈ 200 µg/mL) | 179 (≈ 99.9 µg/mL) | 0.07 | 0.09 millimeter | inactive | inhibition zone (IZ) (Salmonella typhimurium [8]): 0.07 millimeter; inhibition zone (IZ) (Escherichia coli [17]): inactive; inhibition zone (IZ) (Salmonella typhimurium [19]): inactive; inhibition zone (IZ) (Listeria monocytogenes [20]): inactive; inhibition zone (IZ) (Pseudomonas aeruginosa [21]): inactive; MBC (Salmonella typhimurium [22]): 358 µM (≈ 200 µg/mL); MIC (Salmonella typhimurium [22]): 179 µM (≈ 99.9 µg/mL); inhibition zone (IZ) (Bacillus cereus [23]): inactive; zone of inhibition at 10 µg/disc (Staphylococcus aureus [24]; read-out: IZ): 7 mm; MBC (Escherichia coli [25]): 179 µM (≈ 99.9 µg/mL); MIC (Escherichia coli [25]): 89.5 µM (≈ 49.9 µg/mL); inhibition zone (IZ) (Staphylococcus aureus [26]): 0.04; inhibition zone (IZ) (Staphylococcus aureus [27]): 0.04 millimeter; inhibition zone (IZ) (Listeria monocytogenes [28]): 0.08 millimeter; inhibition zone (IZ) (Pseudomonas aeruginosa [29]): inactive; MBC (Micrococcus flavus [30]): 358 µM (≈ 200 µg/mL); MIC (Micrococcus flavus [30]): 179 µM (≈ 99.9 µg/mL); MBC (Bacillus cereus [31]): 179 µM (≈ 99.9 µg/mL); MIC (Bacillus cereus [31]): 89.5 µM (≈ 49.9 µg/mL); inhibition zone (IZ) (Escherichia coli [32]): 0.08 millimeter
